Reference: ChEMBL document CHEMBL1125881, “Synthesis and hypocholesterolemic activity of 6,7-dihydro-4H-pyrazolo[1,5-a]pyrrolo[3,4-d]pyrimidine-5,8-diones, novel inhibitors of acylCoA:cholesterol O-acyltransferase” (J Med Chem, 1991)
Values belong to the molecule of their own block, whether it stands above or below them.

Columns and labels:
[1] = molecular target: T1, Sterol O-acyltransferase 1 (Rattus norvegicus) (UniProt O70536); assay: Inhibition of Fu5AH Acyl coenzyme A:cholesterol acyltransferase at the concentration of 10 ug/mL
T1 sequence (whole entry): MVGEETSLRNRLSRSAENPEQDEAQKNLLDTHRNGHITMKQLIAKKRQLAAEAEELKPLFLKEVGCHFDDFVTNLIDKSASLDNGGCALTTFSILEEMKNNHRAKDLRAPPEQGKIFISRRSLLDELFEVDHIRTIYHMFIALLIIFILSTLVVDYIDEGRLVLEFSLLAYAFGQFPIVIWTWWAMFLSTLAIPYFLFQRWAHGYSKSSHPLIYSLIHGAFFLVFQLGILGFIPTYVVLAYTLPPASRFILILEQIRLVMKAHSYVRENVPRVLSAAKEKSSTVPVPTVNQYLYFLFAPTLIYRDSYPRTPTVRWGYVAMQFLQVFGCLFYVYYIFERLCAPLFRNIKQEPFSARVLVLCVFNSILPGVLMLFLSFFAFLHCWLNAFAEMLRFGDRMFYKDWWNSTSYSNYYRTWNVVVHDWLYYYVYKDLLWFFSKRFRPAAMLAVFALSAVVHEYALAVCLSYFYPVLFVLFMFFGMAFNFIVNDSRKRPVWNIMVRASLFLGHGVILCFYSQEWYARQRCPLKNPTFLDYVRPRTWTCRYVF

[2] = molecular target: T2, Sterol O-acyltransferase 1 (Rattus norvegicus, UniProt O70536); assay: In vitro inhibition of Fu5AH acyl coenzyme A:cholesterol acyltransferase.
T2 sequence (O70536 whole entry): T1 sequence (whole entry)

Rattus norvegicus [3] = species on record: Rattus norvegicus; assay: (§1) The compound was tested for % control of serum cholesterol in cholesterol; assay type: functional
Outline: (§2)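 Male Sprague-Dawley rats (100–110 g), groups of 10, fed synthetic diet with 1% cholesterol; compound mixed into diet to give the stated daily dose (mg/kg) for 7 days. Serum from jugular bleed under anesthesia; VLDL+LDL separated from HDL by PEG-8000 precipitation in glycine buffer pH 9; values expressed as % of cholesterol-fed control; one-way design, LSD comparison.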

Rattus norvegicus [4] = species on record: Rattus norvegicus; assay: as §1; assay type: functional; outline: as §2; remark: listed apart in the source
Rattus norvegicus [5] = species on record: Rattus norvegicus; assay: as §1; assay type: functional; outline: as §2; remark: listed apart in the source
Rattus norvegicus [6] = species on record: Rattus norvegicus; assay: (§3) Percent control of serum cholesterol in cholesterol; assay type: functional; set-up: concentration or dose not given beside the values; outline: as §2
Rattus norvegicus [7] = species on record: Rattus norvegicus; assay: as §3; assay type: functional; set-up: concentration or dose not given beside the values; outline: as §2; remark: listed apart in the source
Rattus norvegicus [8] = species on record: Rattus norvegicus; assay: as §3; assay type: functional; set-up: concentration or dose not given beside the values; outline: as §2; remark: listed apart in the source
[9] = molecular target: T1, Sterol O-acyltransferase 1 (Rattus norvegicus); assay: (§4) Serum lipoprotein cholesterol in Cholesterol-fed rats Treated with ACAT inhibitor, after one week; assay type: functional
Outline: (§5)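 Rats fed 1% cholesterol diet for one week, then for a second week the same diet with inhibitor in feed at 20 mg/kg/day, or the synthetic diet without cholesterol. 5 rats per group. Serum HDL, VLDL/LDL (PEG-8000 precipitation, glycine pH 9) and total cholesterol measured at day 7 and […].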

[10] = molecular target: T1, Sterol O-acyltransferase 1 (Rattus norvegicus); assay: (§6) Serum lipoprotein cholesterol diet containing ACAT inhibitor, after one week; assay type: functional; outline: as §5
Rattus norvegicus [11] = species on record: Rattus norvegicus; assay: (§7) Serum lipoprotein cholesterol fed rats dieted or both weeks, after one week; assay type: functional, organism-based; outline: as §5
[12] = molecular target: T1, Sterol O-acyltransferase 1 (Rattus norvegicus); assay: as §4; assay type: functional; outline: as §5; remark: listed apart in the source
Rattus norvegicus [13] = species on record: Rattus norvegicus; assay: Serum lipoprotein cholesterol fed rats dieted for both weeks, after one week; assay type: functional, organism-based; outline: as §5
[14] = molecular target: T1, Sterol O-acyltransferase 1 (Rattus norvegicus); assay: as §6; assay type: functional; outline: as §5; remark: listed apart in the source
[15] = molecular target: T1, Sterol O-acyltransferase 1 (Rattus norvegicus); assay: (§8) Serum lipoprotein cholesterol in Cholesterol-fed rats Treated with ACAT inhibitor, after two weeks; assay type: functional; outline: as §5
Rattus norvegicus [16] = species on record: Rattus norvegicus; assay: (§9) Serum lipoprotein cholesterol fed rats dieted or both weeks, after two weeks; assay type: functional, organism-based; outline: as §5
[17] = molecular target: T1, Sterol O-acyltransferase 1 (Rattus norvegicus); assay: as §8; assay type: functional; outline: as §5; remark: listed apart in the source
[18] = molecular target: T1, Sterol O-acyltransferase 1 (Rattus norvegicus); assay: (§10) Serum lipoprotein cholesterol diet containing ACAT inhibitor, after two weeks; assay type: functional; outline: as §5
Rattus norvegicus [19] = species on record: Rattus norvegicus; assay: as §9; assay type: functional, organism-based; outline: as §5; remark: listed apart in the source
[20] = molecular target: T1, Sterol O-acyltransferase 1 (Rattus norvegicus); assay: as §8; assay type: functional; outline: as §5; remark: listed apart in the source
Rattus norvegicus [21] = species on record: Rattus norvegicus; assay: Serum lipoprotein cholesterol fed rats dieted for both weeks, after two weeks; assay type: functional, organism-based; outline: as §5
[22] = molecular target: T1, Sterol O-acyltransferase 1 (Rattus norvegicus); assay: as §10; assay type: functional; outline: as §5; remark: listed apart in the source
[23] = molecular target: T1, Sterol O-acyltransferase 1 (Rattus norvegicus); assay: The compound was tested for Serum Lipoprotein cholesterol- (HDL) (mg/dL) concentrations in Cholesterol-fed rats Treated with ACAT inhibitor; assay type: functional; outline: as §5
[24] = molecular target: T1, Sterol O-acyltransferase 1 (Rattus norvegicus); assay: The compound was tested for Serum Lipoprotein cholesterol- (VLDL+LDL) (mg/dL) concentrations in Cholesterol-fed rats Treated with ACAT inhibitor; assay type: functional; outline: as §5
[25] = molecular target: T1, Sterol O-acyltransferase 1 (Rattus norvegicus); assay: The compound was tested for Serum Lipoprotein cholesterol- (total) (mg/dL) concentrations in Cholesterol-fed rats Treated with ACAT inhibitor; assay type: functional; outline: as §5
Rattus norvegicus [26] = assay: The compound was tested for % absorption of cholesterol in Cholesterol-Fed rats dosed at 20 mg/kg of body weight per day.; assay type: functional, organism-based; set-up: dose 20 mg/kg
Outline: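 Zilversmit dual-isotope plasma ratio method in rats fed cholesterol diet ± compound in feed at 20 mg/kg/day. After one week, [3H]cholesterol given iv and [14C]cholesterol by oral gavage. Blood sampled on days 4, 7 and 9 after label; % oral cholesterol absorbed averaged over the 3 days per rat; one-way design.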

[27] = molecular target: T1, Sterol O-acyltransferase 1 (Rattus norvegicus); assay: as §4; assay type: functional; outline: as §5; remark: listed apart in the source
[28] = molecular target: T1, Sterol O-acyltransferase 1 (Rattus norvegicus); assay: as §6; assay type: functional; outline: as §5; remark: listed apart in the source
Rattus norvegicus [29] = species on record: Rattus norvegicus; assay: as §7; assay type: functional, organism-based; outline: as §5; remark: listed apart in the source
Rattus norvegicus [30] = species on record: Rattus norvegicus; assay: as §1; assay type: functional; outline: as §2; remark: listed apart in the source
Rattus norvegicus [31] = species on record: Rattus norvegicus; assay: as §1; assay type: functional; outline: as §2; remark: listed apart in the source
Rattus norvegicus [32] = species on record: Rattus norvegicus; assay: as §1; assay type: functional; outline: as §2; remark: listed apart in the source
Rattus norvegicus [33] = species on record: Rattus norvegicus; assay: as §1; assay type: functional; outline: as §2; remark: listed apart in the source
Rattus norvegicus [34] = species on record: Rattus norvegicus; assay: as §1; assay type: functional; outline: as §2; remark: listed apart in the source

- inhibition [1]: 85%
- IC50 [2]: 2.99 µM
- Serum lipoprotein cholesterol [9]: 130
- Serum lipoprotein cholesterol [10]: 119
- Serum lipoprotein cholesterol [12]: 182
- Serum lipoprotein cholesterol [14]: 184
- Serum lipoprotein cholesterol [15]: 50.3
- Serum lipoprotein cholesterol [17]: 56.1
- Serum lipoprotein cholesterol [18]: 32.6
- Serum lipoprotein cholesterol [20]: 106
- Serum lipoprotein cholesterol [22]: 108
- Serum lipoprotein cholesterol [23]: 76.4
- Serum lipoprotein cholesterol [24]: 41.8
- Serum lipoprotein cholesterol [25]: 118
- Serum lipoprotein cholesterol [27]: 52.9
- Serum lipoprotein cholesterol [28]: 65.8
SMILES: O=C(Cn1c2c(c(=O)n3nc(-c4ccc(Cl)cc4)cc13)CN(C1CCCCC1)C2=O)c1ccccc1
- Control (Rattus norvegicus [3]): 141%
- Control (Rattus norvegicus [4]): 84%
- Control (Rattus norvegicus [5]): 32%
- Control (Rattus norvegicus [6]): 134%
- Control (Rattus norvegicus [7]): 85%
- Control (Rattus norvegicus [8]): 40%
- Serum lipoprotein cholesterol (Rattus norvegicus [11]): 77.8
- Serum lipoprotein cholesterol (Rattus norvegicus [13]): 146
- Serum lipoprotein cholesterol (Rattus norvegicus [16]): 52.2
- Serum lipoprotein cholesterol (Rattus norvegicus [19]): 91.9
- Serum lipoprotein cholesterol (Rattus norvegicus [21]): 144
- Absorption (Rattus norvegicus [26]): 27%
- Serum lipoprotein cholesterol (Rattus norvegicus [29]): 68.8
- Control (Rattus norvegicus [30]): 130%
- Control (Rattus norvegicus [31]): 81%
- Control (Rattus norvegicus [32]): 37%

- inhibition [1]: 93%
- IC50 [2]: 10.2 µM
SMILES: C=CCCCCn1c2c(c(=O)n3nc(-c4ccccc4)cc13)CN(C1CCCCC1)C2=O
- Control (Rattus norvegicus [32]): 79%
- Control (Rattus norvegicus [33]): 114%
- Control (Rattus norvegicus [34]): 95%
